Reference: ChEMBL document CHEMBL4706495, “A novel class of small molecule inhibitors with radioprotective properties” (Eur J Med Chem, 2020)

What was measured:
Jurkat [1] = assay: Cytotoxicity against human Jurkat cells assessed as cell viability at 10 uM measured after 48 hrs by WST-1 assay relative to control; type: functional; conditions: read-out: Activity
Outline: (§1)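 Ten-line human panel (9 cancer, 1 non-cancerous). Cells were seeded at a pre-established optimal density (500–30 × 10³ per well) and settled overnight. Compounds came from 10 mM DMSO stocks and were tested at two concentrations. WST-1 readout followed the manufacturer's protocol at the end of cultivation. Viability is expressed as % of untreated control cells, mean of three independent experiments.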

MOLT-4 [2] = assay: Cytotoxicity against human MOLT-4 cells assessed as cell viability at 10 uM measured after 48 hrs by WST-1 assay relative to control; type: functional; conditions: read-out: Activity; outline: as §1
A549 [3] = assay: Cytotoxicity against human A549 cells assessed as cell viability at 10 uM measured after 48 hrs by WST-1 assay relative to control; type: functional; conditions: read-out: Activity; outline: as §1
HT-29 [4] = assay: Cytotoxicity against human HT-29 cells assessed as cell viability at 10 uM measured after 48 hrs by WST-1 assay relative to control; type: functional; conditions: read-out: Activity; outline: as §1
PANC-1 [5] = assay: Cytotoxicity against human PANC-1 cells assessed as cell viability at 10 uM measured after 48 hrs by WST-1 assay relative to control; type: functional; conditions: read-out: Activity; outline: as §1
A2780 [6] = assay: Cytotoxicity against human A2780 cells assessed as cell viability at 10 uM measured after 48 hrs by WST-1 assay relative to control; type: functional; conditions: read-out: Activity; outline: as §1
HeLa [7] = assay: Cytotoxicity against human HeLa cells assessed as cell viability at 10 uM measured after 48 hrs by WST-1 assay relative to control; type: functional; conditions: read-out: Activity; outline: as §1
MCF7 [8] = assay: Cytotoxicity against human MCF7 cells assessed as cell viability at 10 uM measured after 48 hrs by WST-1 assay relative to control; type: functional; conditions: read-out: Activity; outline: as §1
SAOS-2 [9] = assay: Cytotoxicity against human SAOS-2 cells assessed as cell viability at 10 uM measured after 48 hrs by WST-1 assay relative to control; type: functional; conditions: read-out: Activity; outline: as §1
[10] = Cytotoxicity against human MRC5 cells assessed as cell viability at 10 uM measured after 48 hrs by WST-1 assay relative to control; type: cell-based; conditions: read-out: Activity; outline: as §1
Jurkat [11] = assay: Cytotoxicity against human Jurkat cells assessed as cell viability at 100 uM measured after 48 hrs by WST-1 assay relative to control; type: functional; conditions: read-out: Activity; outline: as §1
MOLT-4 [12] = assay: Cytotoxicity against human MOLT-4 cells assessed as cell viability at 100 uM measured after 48 hrs by WST-1 assay relative to control; type: functional; conditions: read-out: Activity; outline: as §1
A549 [13] = assay: Cytotoxicity against human A549 cells assessed as cell viability at 100 uM measured after 48 hrs by WST-1 assay relative to control; type: functional; conditions: read-out: Activity; outline: as §1
HT-29 [14] = assay: Cytotoxicity against human HT-29 cells assessed as cell viability at 100 uM measured after 48 hrs by WST-1 assay relative to control; type: functional; conditions: read-out: Activity; outline: as §1
PANC-1 [15] = assay: Cytotoxicity against human PANC-1 cells assessed as cell viability at 100 uM measured after 48 hrs by WST-1 assay relative to control; type: functional; conditions: read-out: Activity; outline: as §1
A2780 [16] = assay: Cytotoxicity against human A2780 cells assessed as cell viability at 100 uM measured after 48 hrs by WST-1 assay relative to control; type: functional; conditions: read-out: Activity; outline: as §1
HeLa [17] = assay: Cytotoxicity against human HeLa cells assessed as cell viability at 100 uM measured after 48 hrs by WST-1 assay relative to control; type: functional; conditions: read-out: Activity; outline: as §1
MCF7 [18] = assay: Cytotoxicity against human MCF7 cells assessed as cell viability at 100 uM measured after 48 hrs by WST-1 assay relative to control; type: functional; conditions: read-out: Activity; outline: as §1
SAOS-2 [19] = assay: Cytotoxicity against human SAOS-2 cells assessed as cell viability at 100 uM measured after 48 hrs by WST-1 assay relative to control; type: functional; conditions: read-out: Activity; outline: as §1
[20] = Cytotoxicity against human MRC5 cells assessed as cell viability at 100 uM measured after 48 hrs by WST-1 assay relative to control; type: cell-based; conditions: read-out: Activity; outline: as §1
A549 [21] = assay: Cytotoxicity against human A549 cells assessed as reduction in cell viability incubated for 24 hrs by MTT assay; type: functional, cell-based; conditions: A549, 24 h
Outline: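 A-549 cells in DMEM with 10% FBS and 1% penicillin-streptomycin were attached overnight. Compounds were prepared in PBS and serially diluted in DMEM, then incubated 24 h. Viability was read by colorimetric MTT reduction against an untreated control on each plate (100%). IC50 came from four-parameter nonlinear regression of the log concentration-response curve, mean ± SEM. MTC is the highest concentration not differing from control (t-test).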

A549 [22] = assay: Cytotoxicity against human A549 cells assessed as maximum tolerated concentration incubated for 24 hrs by MTT assay; type: functional
Outline: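 A-549 cells in DMEM with 10% FBS and 1% penicillin-streptomycin, left to attach overnight. Compounds made up in PBS, serially diluted in DMEM, incubated 24 h, then viability read by MTT reduction against untreated controls on each plate. MTC taken as the highest concentration showing no significant difference from non-treated control (t-test).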

MOLT-4 [23] = assay: Radioprotective activity against gamma irradiation-induced apoptosis in human MOLT-4 cells assessed as viable cells at 100 uM pretreated with compound for 1 hr followed by gamma irradiation and measured after 24 hrs by annexinV/propidium iodide staining based flow cytometry (reference value: 40 %); type: functional; conditions: MOLT-4, light or radiation study, time 25 hrs, read-out: Activity
[24] = Toxicity in C57Bl/6 mouse assessed as mouth death at 100 mg/kg, ip measured after 30 days; type: organism-based; conditions: in vivo, 720 h, time 30 day
Outline: (§2)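 Safety in C57Bl/6 mice (27 ± 3 g) given a single 100 mg/kg i.p. injection without irradiation. Deaths, adverse effects and body weight followed over 30 days against an untreated control group. Weight reported as change from day 0.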

[25] = Toxicity in C57Bl/6 mouse assessed as adverse effects at 100 mg/kg, ip measured after 30 days; type: organism-based; conditions: in vivo, 720 h, time 30 day; outline: as §2
[26] = Toxicity in C57Bl/6 mouse assessed as average body weight at 100 mg/kg, ip and measured immediately (reference value: 26.3 +/- 2.4 g); type: organism-based; conditions: in vivo
[27] = Toxicity in C57Bl/6 mouse assessed as average body weight at 100 mg/kg, ip measured after 30 days (reference value: 27 +/ 3.2 g); type: organism-based; conditions: in vivo, 720 h, time 30 day
[28] = Toxicity in C57Bl/6 mouse assessed as change in body weight at 100 mg/kg, ip measured after 30 days (reference value: 103 +/- 12 %); type: organism-based; conditions: in vivo, 720 h, time 30 day
Mus musculus [29] = assay: Radioprotective activity in C57Bl/6 mouse assessed as median survival time at 100 mg/kg, ip administered 5 min prior to gamma-irradation at 8.5 Gy and measured after 30 days (reference value: 12 days); type: functional
Mus musculus [30] = assay: Radioprotective activity in C57Bl/6 mouse assessed as average body weight at 100 mg/kg, ip administered 5 min prior to gamma-irradation at 8.5 Gy and measured immediately (reference value: 25.4 +/- 2.6 g); type: functional
Mus musculus [31] = assay: Radioprotective activity in C57Bl/6 mouse assessed as average body weight at 100 mg/kg, ip administered 5 min prior to gamma-irradation at 8.5 Gy and measured after 30 days; type: functional
Mus musculus [32] = assay: Radioprotective activity in C57Bl/6 mouse assessed as body weight gain at 100 mg/kg, ip administered 5 min prior to gamma-irradation at 8.5 Gy measured after 30 days relative to control; type: functional
[33] = Immuno-toxicity in C57Bl/6 mouse assessed as decrease in absolute number of lymphocytes at 100 mg/kg, ip measured after 12 days post-treatment by flow cytometry; type: organism-based; conditions: in vivo, 288 h, time 12 day

## C=CCc1ccc(OCC(O)CN2CCN(CCO)CC2)c(OC)c1 (stereo not drawn)
Jurkat [1]
  viability at 10 µM: 110%
MOLT-4 [2]
  viability at 10 µM: 104%
A549 [3]
  viability at 10 µM: 91%
HT-29 [4]
  viability at 10 µM: 109%
PANC-1 [5]
  viability at 10 µM: 101%
A2780 [6]
  viability at 10 µM: 97%
HeLa [7]
  viability at 10 µM: 100%
MCF7 [8]
  viability at 10 µM: 99%
SAOS-2 [9]
  viability at 10 µM: 112%
[10]
  viability at 48 h, 10 µM: 94%
Jurkat [11]
  viability at 100 µM: 83%
MOLT-4 [12]
  viability at 100 µM: 65%
A549 [13]
  viability at 100 µM: 105%
HT-29 [14]
  viability at 100 µM: 102%
PANC-1 [15]
  viability at 100 µM: 116%
A2780 [16]
  viability at 100 µM: 85%
HeLa [17]
  viability at 100 µM: 99%
MCF7 [18]
  viability at 100 µM: 89%
SAOS-2 [19]
  viability at 100 µM: 75%
[20]
  viability at 48 h, 100 µM: 103%
A549 [21]
  IC50: 1120 µM
A549 [22]
  MTD: 0.2 mM
MOLT-4 [23]
  viability at 100 µM: 52%
[24]
  Activity: Non-Toxic
[25]
  Activity: Non-Toxic
[26]
  Activity: 25.7 g
[27]
  Activity: 27 g
[28]
  Activity: 105%
Mus musculus [29]
  MST: 12 days
Mus musculus [30]
  Activity: 25.1 g
Mus musculus [31]
  Activity: 27.3 g
Mus musculus [32]
  Activity: 103%
[33]
  Activity: Toxic
